Measurements reported in ChEMBL document CHEMBL4393712, “Discovery of chalcone-modified estradiol analogs as antitumour agents that Inhibit tumour angiogenesis and epithelial to mesenchymal transition” (Eur J Med Chem, 2019).
The source made the active and inactive calls. The rule behind the calls is not given here.

Columns and labels:
B16 = experiment: Antitumour activity against mouse B16 cells assessed as cell growth inhibition measured after 72 hrs by SRB assay; type: functional, cell-based; conditions: B16, 72 h
Method in brief: (§1)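 Exponentially growing cells trypsinized, seeded at 5 × 10^4 cells/mL in 96-well plates, cultured overnight, then exposed to compounds for 72 h. Cells fixed with 10% TCA 1 h, stained with SRB 15 min, dye dissolved in Tris-HCl, absorbance read; 50% growth-inhibitory concentration calculated.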

[1] = Toxicity in nude mouse xenografted with human MCF7 cells assessed as effect on heart morphological changes at 22.5 to 45 mg/kg/day, ip administered for 21 days by HE staining analysis; type: organism-based; conditions: in vivo, 504 h
MCF7 [2] = experiment: Inhibition of epithelial-mesenchymal transition in human MCF7 cells assessed as increase in ZO-1 expression level at 2 to 10 uM after 48 hrs by Western blot analysis; type: functional, cell-based
Method in brief: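 MCF-7 cells in RPMI 1640 with 10% FBS, 37 °C, 5% CO2, exposed to no drug, 2 or 10 µM for 48 h. RIPA lysates, BCA quantitation, 8% SDS-PAGE, PVDF transfer, primary antibodies overnight 4 °C, secondary 2 h RT, ECL and densitometry for ZO-1, E-cadherin, N-cadherin, vimentin. Mean ± SD of 3 independent tests.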

MCF7 [3] = experiment: Antitumour activity against human MCF7 cells xenografted in nude mouse assessed as decrease in tumour volume at 22.5 to 45 mg/kg/day, ip administered for 21 days; type: functional, organism-based
Method in brief: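 Nude mice (male/female, 4–6 weeks) injected subcutaneously in right forelimb with 5 × 10^7 MCF-7 cells in 200 µL saline; at mean tumour 100 mm3 randomized (n = 5/group): saline 0.2 mL/day, 22.5 or 45 mg/kg/day ip for 21 days. Body weight and tumour volume (length × width²/2) every other day; tumours weighed at day 21.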

MCF7 [4] = experiment: Antimigratory activity against human MCF7 cells at 2 to 10 uM measured after 48 hrs by wound healing assay; type: functional, cell-based
Method in brief: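 Cells seeded in 6-well plates, monolayer scratched with pipette tip, washed twice, kept in medium with 2% FBS. Gaps imaged, then drug added (0, 2 or 10 µM for HUVEC and MCF-7); gaps re-imaged after 48 h and migration rate calculated. Three independent experiments; one-way ANOVA.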

ECa-109 cell line = experiment: Antitumour activity against human EC109 cells assessed as cell growth inhibition measured after 72 hrs by SRB assay; type: functional, cell-based; conditions: ECa-109, 72 h; method in brief: as §1
GES1 = experiment: Cytotoxicity against human GES-1 cells assessed as reduction in cell viability measured after 48 to 72 hrs by MTT assay; type: cell-based
Method in brief: (§2)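 Cells seeded at 3 × 10^3 per well in 96-well plates, incubated overnight, then given fresh medium with a range of drug concentrations for 48 h or 72 h. MTT added (final 500 µg/mL) for 4 h, formazan dissolved in DMSO, absorbance at 570 nm; IC50 derived. Mean ± SD of 3 independent tests.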

HUVEC [5] = experiment: Effect on FAK expression in HUVEC at 2 to 10 uM after 48 hrs by Western blot analysis; type: functional, cell-based; conditions: Homo sapiens
Method in brief: (§3)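 HUVECs grown in RPMI 1640 with 10% FBS, 37 °C, 5% CO2; treated with no drug, 2 or 10 µM for 48 h. Lysed in RIPA with protease/phosphatase inhibitors on ice 30 min, protein by BCA, 8% SDS-PAGE, PVDF transfer, milk block, primary antibody overnight 4 °C, secondary 2 h RT; ECL detection, densitometry. Probed VEGF-R, FAK, p-FAK, SHC.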

HUVEC [6] = experiment: Reduction in SHC expression in HUVEC at 2 to 10 uM after 48 hrs by Western blot analysis; type: functional, cell-based; conditions: Homo sapiens; method in brief: as §3
SK-N-SH = experiment: Antitumour activity against human SK-N-SH cells assessed as cell growth inhibition measured after 72 hrs by SRB assay; type: functional, cell-based; method in brief: as §1
MDA-MB-231 = experiment: Cytotoxicity against human MDA-MB-231 cells assessed as reduction in cell viability measured after 48 to 72 hrs by MTT assay; type: cell-based; method in brief: as §2
[7] = Toxicity in nude mouse xenografted with human MCF7 cells assessed as effect on spleen morphological changes at 22.5 to 45 mg/kg/day, ip administered for 21 days by HE staining analysis; type: organism-based; conditions: in vivo, 504 h

COc1cc2c(cc1O)CC[C@@H]1[C@@H]2CC[C@]2(C)C(=O)/C(=C/c3ccc(Cl)cc3)C[C@@H]12
IC50 (B16): 17.9 µM
Activity [1]: Non-Toxic
inhibition (MCF7 [2]): Active
inhibition (MCF7 [3]): Active
Activity (MCF7 [4]): Active
IC50 (ECa-109 cell line): 14.7 µM
Activity (GES1): Toxic
Activity (HUVEC [5]): inactive
inhibition (HUVEC [6]): Active
IC50 (SK-N-SH): 24.7 µM
IC50 (MDA-MB-231): 78.6 µM
Activity [7]: Non-Toxic
